Compound activity from PubChem BioAssay.
The full list was thinned out, with hits kept by preference.
UPR XBP1 act: activators of adaptive arm of unfolded protein response (XBP1) | hit rate 0.33% among 330,000 | CHO-XBP1 luciferase reporter, IRE1-XBP1 UPR activation, luminescence; percent of tunicamycin response, DMSO as zero | activation, % at 20 µM;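 active means versus positive control, 20 µM dose yields 30% or more activation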;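 further: 100% = tunicamycin at 10 µg/mL and 0% = DMSO only wells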
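Material – CHO cell line with stable XBP1 luciferase reporter · Buffer or medium – F12 plus 10% FBS · Compound – single point, 20 µM final compound, 1% DMSO · Schedule – 16-18 h cell attachment at 37 °C, then 6 h compound exposure · Signal – Steady-Glo luminescence read · Benchmarks – high control tunicamycin 10 µg/mL final, low control DMSO vehicle only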
T cruzi inh: blocks replication of Trypanosoma cruzi; hit rate 1.4% among 300,000; inhibition, % (test concentration not listed); T. cruzi beta-gal in NIH3T3, luminescence, 90 h;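 active means mean inhibition across valid replicates above about 55%, limit read from the data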;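 further: signal also drops with host cell toxicity which is not excluded here; 0% = plate median of DMSO wells and 100% = zero luminescence signal; higher percent means less beta-gal luminescence so fewer parasites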
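Assay system: NIH/3T3 fibroblasts plus reporter T. cruzi. Amount: NIH/3T3 cells, 5,000 per well. Buffer or medium: DMEM, 2% fetal bovine serum. Doses: compound pinned at 50 nL/well, DMSO. Schedule: ≥90 h infection period, 3 h prior cell attachment. Signal: luminescent β-galactosidase signal after 60 min lysis. Read-out: parasite load inhibition, %.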
L major viab: Leishmania major promastigote growth inhibition; Leishmania major promastigotes, resazurin fluorescence viability; inhibition, % at 10 µM; hit rate 9% among 200,000; in the data active means inhibition above about 50%;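 further: promastigotes grown with compound for 44 hours at 28 °C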
CHOP UPR activ: activators of apoptotic arm of unfolded protein response (CHOP); CHO-CHOP luciferase reporter, UPR activation, luminescence; percent of tunicamycin response over DMSO baseline; activation, % at 10 µM; hit rate 0.34% among 330,000;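 active means at 10 µM dose, activation of 40% or more, normalized to positive control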;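 further: 100% = tunicamycin at 10 µg/mL and 0% = DMSO alone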
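Dosing – one dose, 10 µM in 0.5% DMSO · System – CHO-CHOP cells, stable luciferase reporter of PERK-eIF2a-CHOP signalling · Input – 500 cells/well · Control set – tunicamycin 10 µg/mL final as positive, DMSO-only wells as negative · Timing – 6 h compound treatment, 37 °C · Measure – % activation vs tunicamycin · Technique – luminescence read with Steady-Glo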
CHOP inhibitor: blocks CHOP induction under ER stress | CHO-K1 CHOP-promoter luciferase, tunicamycin-induced, 15-18 h | inhibition, % at 10 µM | hit rate 3.8% among 220,000;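 active means compounds that reduced the stress-induced luciferase reporter signal by more than about 70% of percent inhibition, limit read from the data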;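 further: 0% = tunicamycin plus vehicle and 100% = wells without tunicamycin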
Dynein transport: dynein cargo transport inhibition. hit rate 0.47% among 220,000. z-score, hits read low. AID 1381. 3617.4 mouse cells, GR-EGFP nuclear translocation imaging; test concentration mostly 20 µM; stimulated with dexamethasone, 1 µM; active compounds read low;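 active means plate z-score of nuclear minus cytoplasmic receptor signal below a set negative limit, without overly bright fluorescence or cell loss, cut at about -3.5 in these data, passing the limit was not always enough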;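 further: z-score of nuclear minus cytoplasmic ring GR-EGFP intensity difference per well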
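Buffer or medium: Induction medium lacking tetracycline, stripped serum | Also added: Dexamethasone agonist, 1.0 µM final, for 30 min | Timing: 48 h induction, 1 h compound, 30 min dex at 37 °C | Detection: Formaldehyde fixation, Hoechst nuclear stain, 10x automated fluorescence imaging | Measure: Nuclear versus cytoplasmic GR-EGFP signal, averaged per well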
An asterisk follows results filed as active.

Results for COc1ccccc1S(=O)(=O)N1CCNC(=O)C1 ?
UPR XBP1 act: -4; CHOP UPR activ: 0

How did O=C1c2cccc3cccc(c23)C(=O)N1CCN1CCN(CC(O)COc2ccc3ccccc3c2)CC1 (configuration not stated) do in these assays?
UPR XBP1 act: -1; T cruzi inh: 34; L major viab: 81*; CHOP UPR activ: 0; CHOP inhibitor: 16; Dynein transport: -1.1

What do the screens show for `COc1cc(N=C2C(=O)N3c4c(cccc42)C(C)=CC3(C)C)cc(OC)c1`?
UPR XBP1 act: -2; T cruzi inh: 13; L major viab: 61*; CHOP UPR activ: -1; CHOP inhibitor: 34; Dynein transport: 0.8

How did O=C(NC(N1CCOCC1)C(Cl)(Cl)Cl)c1cc([N+](=O)[O-])cc([N+](=O)[O-])c1 (configuration not stated) do in these assays?
UPR XBP1 act: 2; T cruzi inh: 94*; L major viab: 91*; CHOP UPR activ: 2; CHOP inhibitor: 14; Dynein transport: -0.043

How did CCOc1ccccc1CN1CCN(Cc2csc(C(C)=O)c2)CC1CCO (configuration not stated) do in these assays?
UPR XBP1 act: 3; T cruzi inh: 17; L major viab: 73*; CHOP UPR activ: 2; CHOP inhibitor: 25; Dynein transport: 0.21

Results for CCN(CC)CCCN=Cc1c(O)n(-c2ccccc2C)c(=O)c2ccccc12 ?
UPR XBP1 act: -3; T cruzi inh: -19; CHOP UPR activ: -1; CHOP inhibitor: -12; Dynein transport: 0.14

Results for CCOC(=O)c1ccc(NC(=O)c2nc[nH]c2C(=O)NC2CCN(C(=O)OC(C)(C)C)CC2)cc1 ?
UPR XBP1 act: 1; T cruzi inh: -5; CHOP UPR activ: 3; CHOP inhibitor: 85*; Dynein transport: -0.22

Results for CCOC(=O)CNC(=O)CSc1nnc(NC(=O)c2ccc(S(=O)(=O)N3CCOCC3)cc2)s1 ?
UPR XBP1 act: -1; T cruzi inh: -10; CHOP UPR activ: -1

What do the screens show for `N#CC(C(=O)OC1CCCCC1)c1nc2ccccc2nc1N1CCOCC1` (configuration not stated)?
UPR XBP1 act: 2; T cruzi inh: 46; L major viab: 29; CHOP UPR activ: -2; CHOP inhibitor: 4; Dynein transport: -0.91

What do the screens show for `COc1ccc2c(c1)cc(C)c1nnc(SCC(=O)N(C)c3nc(-c4ccccc4)cs3)n12`?
UPR XBP1 act: 0; T cruzi inh: 7; L major viab: 0; CHOP UPR activ: -3; CHOP inhibitor: 94*; Dynein transport: 1.4

Results for FC(F)(F)c1ccc(-c2noc(CN3CCCN(C4CCCCC4)CC3)n2)cc1 ?
UPR XBP1 act: 3; T cruzi inh: 37; L major viab: 84*; CHOP UPR activ: -1; CHOP inhibitor: 7; Dynein transport: -1.1

Results for CC(C)(C)c1ccccc1OCCCCCNCCO ?
UPR XBP1 act: 1; T cruzi inh: 23; L major viab: 93*; CHOP UPR activ: -1; CHOP inhibitor: -10; Dynein transport: 0.036

Results for Cc1ccccc1Oc1cc(NC(=O)Cn2cnc([N+](=O)[O-])c2)cc([N+](=O)[O-])c1 ?
UPR XBP1 act: 5; T cruzi inh: 50; L major viab: 97*; CHOP UPR activ: 0; CHOP inhibitor: 24; Dynein transport: -0.75

Results for COC(=O)c1cc(C)[nH]c2c(C)cc3nc4ccccc4c3c12 ?
UPR XBP1 act: 4; T cruzi inh: 25; CHOP UPR activ: 1; CHOP inhibitor: 36; Dynein transport: 0.049

What do the screens show for `C/C(=N\NS(=O)(=O)c1ccc([N+](=O)[O-])cc1)c1c[nH]c2ccccc12`?
UPR XBP1 act: -5; T cruzi inh: -9; CHOP UPR activ: 0

What do the screens show for `COc1ccc2c(O)c(-c3c(C)cc(C)cc3C)c(=O)[nH]c2c1`?
UPR XBP1 act: -1; T cruzi inh: -15; CHOP UPR activ: 0

What do the screens show for `Cc1ccc(NC(=O)COC(=O)c2c(C)nn(-c3ccccc3)c2C)cc1`?
UPR XBP1 act: -2; CHOP UPR activ: 0

How did Cc1cc(C)c2nc(SCC(=O)NCCC3=CCCCC3)cc(C)c2c1 do in these assays?
UPR XBP1 act: 0; T cruzi inh: -2; L major viab: -2; CHOP UPR activ: 1; CHOP inhibitor: 92*; Dynein transport: 0.049

How did O=C(c1cccc(C(=O)N2CCN(c3ccccc3F)CC2)c1)N1CCN(c2ccccc2F)CC1 do in these assays?
UPR XBP1 act: -3; T cruzi inh: 16; L major viab: -8; CHOP UPR activ: 2; CHOP inhibitor: 53; Dynein transport: -0.072

What do the screens show for `O=C(OCC(=O)N1CCC(c2ccccc2)=N1)c1ccc([N+](=O)[O-])s1`?
UPR XBP1 act: -1; T cruzi inh: 55*; CHOP UPR activ: 4

Results for Cc1nn(C(C)C(=O)NC2CCCCCC2)c(=O)c2nn(-c3ccccc3)c(C)c12 (configuration not stated) ?
UPR XBP1 act: -2; T cruzi inh: -15; CHOP UPR activ: 2

How did CCOc1cc(CNCC2CCCN2CC)cc(Cl)c1OC (configuration not stated) do in these assays?
UPR XBP1 act: 0; T cruzi inh: 0; L major viab: 2; CHOP UPR activ: 0; CHOP inhibitor: 12; Dynein transport: 0.057

How did O=C(CCCOc1ccc(Cl)cc1Cl)N/N=C/c1cccc([N+](=O)[O-])c1 do in these assays?
UPR XBP1 act: 1; T cruzi inh: -10; L major viab: 0; CHOP UPR activ: -1; CHOP inhibitor: 76*; Dynein transport: -0.33

How did CC(NC(=O)C(=O)NCCC1=CCCCC1)c1ccccc1 (configuration not stated) do in these assays?
UPR XBP1 act: 2; T cruzi inh: 3; L major viab: -4; CHOP UPR activ: 2; CHOP inhibitor: 95*; Dynein transport: -0.52

How did CC(C)NC(=S)N/N=C/C1=CCC2CC1C2(C)C (configuration not stated) do in these assays?
UPR XBP1 act: 0; T cruzi inh: 50; L major viab: 100*; CHOP UPR activ: 1; CHOP inhibitor: 72*; Dynein transport: 0.42

How did O=C(Cn1c(=O)n(Cc2ccccc2)c(=O)c2ccccc21)NCc1ccco1 do in these assays?
UPR XBP1 act: -1; T cruzi inh: 0; L major viab: -4; CHOP UPR activ: 0; CHOP inhibitor: 11; Dynein transport: -0.59

Results for C[C@@H]1CC=C[C@H]2[C@H]1C(=O)N(Cc1ccccc1)[C@H]2c1ccc(F)c(Br)c1 ?
T cruzi inh: 51; CHOP inhibitor: 76*; Dynein transport: -1.5

Results for COc1cc(/C=C(\C#N)C(=O)Nc2cc(C(F)(F)F)ccc2Cl)ccc1OCC(=O)Nc1cccc(C(F)(F)F)c1 ?
UPR XBP1 act: -3; T cruzi inh: -4; L major viab: -2; CHOP UPR activ: 1; CHOP inhibitor: 74*; Dynein transport: 2.7
